Measurements from ChEMBL document CHEMBL3244103, “Modifications of primiaquine as antimalarials. 2. 5-Phenylthio and 5-anilino derivatives of primaquine” (J Med Chem, 1978).
Active and inactive are the calls of the source. The calls are words filed in the database; no cut-off is given here.

Legend:
Plasmodium berghei = assay: Antimalarial activity against Plasmodium berghei infected in mouse at 320 to 640 mg/kg
Mus musculus = species: Mus musculus; assay: Toxicity in mouse; settings: in vivo
Plasmodium cynomolgi [1] = assay: Antimalarial activity against Plasmodium cynomolgi infected in rhesus monkey at 10 mg/kg; type: functional, organism-based; parameters: dose 10 mg/kg
Outline: (§1)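 Radical curative test in rhesus monkeys infected with P. cynomolgi, with compounds given at 0.5, 1 or 10 mg/kg. The read-out is either cures per number of animals treated or the day of relapse for animals not cured.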

Plasmodium cynomolgi [2] = assay: Antimalarial activity against Plasmodium cynomolgi infected in rhesus monkey at 1 mg/kg; type: functional, organism-based; parameters: dose 1 mg/kg
Outline: as §1

Rhesus monkey = assay: Toxicity in rhesus monkey at 160 mg/kg; type: organism-based, Macaca mulatta; parameters: dose 160 mg/kg; settings: in vivo
Plasmodium cynomolgi [3] = assay: Antimalarial activity against Plasmodium cynomolgi infected in rhesus monkey at 0.5 mg/kg; type: functional, organism-based; parameters: dose 0.5 mg/kg
Outline: as §1

COc1ccc(Sc2c(OC)cc(NC(C)CCCN)c3ncccc23)cc1.O=C(O)CC(O)(CC(=O)O)C(=O)O (stereo unspecified)
Activity (Plasmodium berghei): Active | Activity (Mus musculus): Non-toxic

COc1cc(NC(C)CCCN)c2ncccc2c1Sc1cc(Cl)ccc1Cl (stereo unspecified)
Activity (Plasmodium cynomolgi [1]): Active

COc1cc(NC(C)CCCN)c2ncccc2c1Sc1cccc(C(F)(F)F)c1 (stereo unspecified)
Activity (Plasmodium cynomolgi [2]): Active

COc1cc(NC(C)CCCN)c2ncccc2c1Sc1ccccc1Cl (stereo unspecified)
Activity (Plasmodium cynomolgi [1]): Active

COc1cc(NC(C)CCCN)c2ncccc2c1Sc1ccc2ccccc2c1 (stereo unspecified)
Activity (Plasmodium cynomolgi [1]): Active

COc1cc(NC(C)CCCN)c2ncccc2c1Sc1cccc(Cl)c1 (stereo unspecified)
Activity (Plasmodium cynomolgi [1]): Active

COc1cc(NC(C)CCCN)c2ncccc2c1.O=P(O)(O)O.O=P(O)(O)O (stereo unspecified) [PRIMAQUINE PHOSPHATE]
Activity (Rhesus monkey): Toxic

COc1cc(NC(C)CCCN)c2ncccc2c1Sc1ccc(Cl)c(Cl)c1 (stereo unspecified)
Activity (Plasmodium cynomolgi [1]): Active

COc1cc(NC(C)CCCN)c2ncccc2c1Sc1ccc(Cl)cc1 (stereo unspecified)
Activity (Plasmodium cynomolgi [1]): Active | Activity (Plasmodium cynomolgi [3]): inactive
